Measured values: ChEMBL document CHEMBL1914423, “New imidazo[2,1-b]thiazole derivatives: synthesis, in vitro anticancer evaluation, and in silico studies” (Eur J Med Chem, 2011)

Assays:
OVCAR-5 = assay: Anticancer activity against human OVCAR5 cells assessed as cell growth at 10^-5 M after 48 hrs by SRB assay; format: functional; details: OVCAR-5, 48 h, read-out: Activity
[1] = Antiproliferative activity against human A375P cells after 48 hrs by MTT assay; format: functional, cell-based
In short: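 A375P cells in DMEM with 10% FBS at 37 °C, 5% CO2. Seeded at 5×10³ cells/well, held 24 h, then treated with 12-point 3-fold serial dilutions for 48 h. Viability by MTT reduction. IC50 values are means of triplicate experiments.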

UO-31 = assay: Anticancer activity against human UO31 cells assessed as cell growth at 10^-5 M after 48 hrs by SRB assay; format: functional; details: UO-31, 48 h, read-out: Activity
In short: (§1)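 NCI-60 single-dose screen: cells in RPMI 1640 with 5% FBS and 2 mM L-glutamine, plated at 5000–40,000 cells/well by doubling time, and preincubated 24 h at 37 °C. Compound given at one concentration from DMSO stock. Cells TCA-fixed and SRB-stained, absorbance at 515 nm. Percent growth relative to time-zero and untreated controls; inhibition % = 100 − growth %.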

NCI-H226 = assay: Anticancer activity against human NCI-H226 cells assessed as cell growth at 10^-5 M after 48 hrs by SRB assay; format: functional; details: NCI-H226, 48 h, read-out: Activity
OVCAR-4 = assay: Anticancer activity against human OVCAR4 cells assessed as cell growth at 10^-5 M after 48 hrs by SRB assay; format: functional; details: OVCAR-4, 48 h, read-out: Activity
HL-60(TB) = assay: Anticancer activity against human HL-60(TB) cells assessed as cell growth at 10^-5 M after 48 hrs by SRB assay; format: functional; details: HL-60, 48 h, read-out: Activity
In short: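 NCI-60 single-dose screen. Cells in RPMI 1640 with 5% FBS and 2 mM L-glutamine were plated at 5000–40,000 cells/well and preincubated 24 h at 37 °C before one compound concentration. Time-zero plates were TCA-fixed at drug addition. For suspension cells, settled cells were fixed with cold TCA, then SRB-stained and read at 515 nm. Percent growth was calculated from time-zero, control and treated absorbances.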

HOP-92 = assay: Anticancer activity against human HOP92 cells assessed as cell growth at 10^-5 M after 48 hrs by SRB assay; format: functional; details: HOP-92, 48 h, read-out: Activity
In short: (§2)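 NCI-60 single-dose screen at one concentration. Cells grown in RPMI 1640 with 5% FBS and 2 mM L-glutamine, plated at 5000–40,000 cells/well, and pre-incubated 24 h at 37 °C in 5% CO2 before DMSO-dissolved drug was added. Cells fixed with TCA, SRB-stained, absorbance read at 515 nm. Percent growth calculated against time-zero and untreated control plates.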

SW-620 = assay: Anticancer activity against human SW620 cells assessed as cell growth at 10^-5 M after 48 hrs by SRB assay; format: functional; details: SW-620, 48 h, read-out: Activity; in short: as §1
SK-MEL-2 = assay: Anticancer activity against human SK-MEL-2 cells assessed as cell growth at 10^-5 M after 48 hrs by SRB assay; format: functional; details: SK-MEL-2, 48 h, read-out: Activity
HT-29 = assay: Anticancer activity against human HT-29 cells assessed as cell growth at 10^-5 M after 48 hrs by SRB assay; format: functional; details: HT-29, 48 h, read-out: Activity; in short: as §2
HCT-116 = assay: Anticancer activity against human HCT116 cells assessed as cell growth at 10^-5 M after 48 hrs by SRB assay; format: functional; details: HCT-116, 48 h, read-out: Activity; in short: as §2
SF-268 = assay: Anticancer activity against human SF268 cells assessed as cell growth at 10^-5 M after 48 hrs by SRB assay; format: functional; details: SF-268, 48 h, read-out: Activity
NCI-H322M = assay: Anticancer activity against human NCI-H322M cells assessed as cell growth at 10^-5 M after 48 hrs by SRB assay; format: functional; details: read-out: Activity
CAKI-1 = assay: Anticancer activity against human Caki1 cells assessed as cell growth at 10^-5 M after 48 hrs by SRB assay; format: functional; details: CAKI-1, 48 h, read-out: Activity; in short: as §2
UACC-62 = assay: Anticancer activity against human UACC62 cells assessed as cell growth at 10^-5 M after 48 hrs by SRB assay; format: functional; details: UACC-62, 48 h, read-out: Activity; in short: as §1
PC-3 = assay: Anticancer activity against human PC3 cells assessed as cell growth at 10^-5 M after 48 hrs by SRB assay; format: functional; details: PC-3, 48 h, read-out: Activity
SK-MEL-5 = assay: Anticancer activity against human SK-MEL-5 cells assessed as cell growth at 10^-5 M after 48 hrs by SRB assay; format: functional; details: SK-MEL-5, 48 h, read-out: Activity
SNB-19 = assay: Anticancer activity against human SNB19 cells assessed as cell growth at 10^-5 M after 48 hrs by SRB assay; format: functional; details: SNB-19, 48 h, read-out: Activity
MDA-MB-468 = assay: Anticancer activity against human MDA-MB-468 cells assessed as cell growth at 10^-5 M after 48 hrs by SRB assay; format: functional; details: MDA-MB-468, 48 h, read-out: Activity
MCF7 = assay: Anticancer activity against human MCF7 cells assessed as cell growth at 10^-5 M after 48 hrs by SRB assay; format: functional; details: MCF7, 48 h, read-out: Activity; in short: as §2
SF-295 = assay: Anticancer activity against human SF295 cells assessed as cell growth at 10^-5 M after 48 hrs by SRB assay; format: functional; details: SF-295, 48 h, read-out: Activity
EKVX = assay: Anticancer activity against human EKVX cells assessed as cell growth at 10^-5 M after 48 hrs by SRB assay; format: functional; details: read-out: Activity; in short: as §2
MOLT-4 = assay: Anticancer activity against human MOLT4 cells assessed as cell growth at 10^-5 M after 48 hrs by SRB assay; format: functional; details: MOLT-4, 48 h, read-out: Activity
ACHN = assay: Anticancer activity against human ACHN cells assessed as cell growth at 10^-5 M after 48 hrs by SRB assay; format: functional; details: read-out: Activity; in short: as §2
LOX IMVI = assay: Anticancer activity against human LOXIMVI cells assessed as cell growth at 10^-5 M after 48 hrs by SRB assay; format: functional; details: read-out: Activity; in short: as §2
MDA-MB-231 = assay: Anticancer activity against human MDA-MB-231 cells assessed as cell growth at 10^-5 M after 48 hrs by SRB assay; format: functional; details: MDA-MB-231, 48 h, read-out: Activity; in short: as §2
SR = assay: Anticancer activity against human SR cells assessed as cell growth at 10^-5 M after 48 hrs by SRB assay; format: functional; details: read-out: Activity; in short: as §1
T47D = assay: Anticancer activity against human T47D cells assessed as cell growth at 10^-5 M after 48 hrs by SRB assay; format: functional; details: read-out: Activity; in short: as §1
BT-549 = assay: Anticancer activity against human BT549 cells assessed as cell growth at 10^-5 M after 48 hrs by SRB assay; format: functional; details: BT-549, 48 h, read-out: Activity; in short: as §2
M14 = assay: Anticancer activity against human M14 cells assessed as cell growth at 10^-5 M after 48 hrs by SRB assay; format: functional; details: M14, 48 h, read-out: Activity; in short: as §2

SMILES | growth at 10 µM (OVCAR-5) [%] | IC50 [1] [µM] | growth at 10 µM (UO-31) [%] | growth at 10 µM (NCI-H226) [%] | growth at 10 µM (OVCAR-4) [%] | growth at 10 µM (HL-60(TB)) [%] | growth at 10 µM (HOP-92) [%] | growth at 10 µM (SW-620) [%] | growth at 10 µM (SK-MEL-2) [%] | growth at 10 µM (HT-29) [%] | growth at 10 µM (HCT-116) [%] | growth at 10 µM (SF-268) [%] | growth at 10 µM (NCI-H322M) [%] | growth at 10 µM (CAKI-1) [%] | growth at 10 µM (UACC-62) [%] | growth at 10 µM (PC-3) [%] | growth at 10 µM (SK-MEL-5) [%] | growth at 10 µM (SNB-19) [%] | growth at 10 µM (MDA-MB-468) [%] | growth at 10 µM (MCF7) [%] | other results
O=C(NCCNc1nccc(-c2c(-c3cccc(O)c3)nc3sccn23)n1)c1ccccc1O | 88.7 | 3.2 | 34.6 | 80.5 | 96.2 | 59.8 | 59.9 | 77.9 | 13.9 | 49.2 | 25.9 | 62.5 | 72.3 | 24.3 | 0.53 | 51.1 | 22.7 | 90.2 | 52 | 37 | growth at 10 µM (SF-295): 46.4%; growth at 10 µM (EKVX): 66.8%; growth at 10 µM (MOLT-4): 46.2%; growth at 10 µM (ACHN): 46.1%; growth at 10 µM (LOX IMVI): 33.5%; growth at 10 µM (MDA-MB-231): 48.4%; growth at 10 µM (SR): 63.2%; growth at 10 µM (T47D): 61.8%; growth at 10 µM (BT-549): 45.7%; growth at 10 µM (M14): 16.7%
O=C(NCCNc1nccc(-c2c(-c3cccc(O)c3)nc3sccn23)n1)c1cccc(C(F)(F)F)c1 | 113 | 2.1 | 73.4 | 88.5 | 117 | 95.5 | 83.8 | 107 | 62.1 | 81.1 | 74.3 | 86.7 | 103 | 75.6 | 3.21 | 67.3 | 52.6 | 116 | 70.5 | 75.3 | growth at 10 µM (SF-295): 69.6%; growth at 10 µM (EKVX): 91.6%; growth at 10 µM (MOLT-4): 61.5%; growth at 10 µM (ACHN): 66%; growth at 10 µM (LOX IMVI): 53.4%; growth at 10 µM (MDA-MB-231): 76.2%; growth at 10 µM (SR): 97%; growth at 10 µM (T47D): 69.5%; growth at 10 µM (BT-549): 88%; growth at 10 µM (M14): 17.5%
O=C(NCCNc1nccc(-c2c(-c3cccc(O)c3)nc3sccn23)n1)c1cc(C(F)(F)F)cc(C(F)(F)F)c1 | 104 | > 10 | 94.6 | 116 | 129 | 123 | 77.1 | 117 | 101 | 63.1 | 102 | 105 | 122 | 96.8 | 27.5 | 82.8 | 81.6 | 123 | 101 | 96.3 | growth at 10 µM (SF-295): 97.1%; growth at 10 µM (EKVX): 103%; growth at 10 µM (MOLT-4): 87.7%; growth at 10 µM (ACHN): 88.3%; growth at 10 µM (LOX IMVI): 90.7%; growth at 10 µM (MDA-MB-231): 101%; growth at 10 µM (SR): 98.2%; growth at 10 µM (T47D): 88.5%; growth at 10 µM (BT-549): 108%; growth at 10 µM (M14): 38.2%
O=C(NCCNc1nccc(-c2c(-c3cccc(O)c3)nc3sccn23)n1)c1ccc(N2CCOCC2)c(C(F)(F)F)c1 | 91.2 | > 10 | 61.3 | 69.5 | 105 | 113 | 38.9 | 111 | 66.7 | 68.6 | 60.2 | 79.1 | 102 | 66.9 | 5.88 | 56.6 | 40 | 109 | 50.2 | 58.7 | growth at 10 µM (SF-295): 67.5%; growth at 10 µM (EKVX): 74%; growth at 10 µM (MOLT-4): 57%; growth at 10 µM (ACHN): 60.8%; growth at 10 µM (LOX IMVI): 42.2%; growth at 10 µM (MDA-MB-231): 64.9%; growth at 10 µM (SR): 76.1%; growth at 10 µM (T47D): 60.1%; growth at 10 µM (BT-549): 53.8%; growth at 10 µM (M14): 19.1%
O=C(NCCNc1nccc(-c2c(-c3cccc(O)c3)nc3sccn23)n1)c1cc(N2CCOCC2)cc(C(F)(F)F)c1 | 101 | 4.4 | 87.5 | 106 | 133 | 102 | 87.7 | 126 | 64.5 | 49.2 | 78.8 | 102 | 107 | 82.5 | 8.5 | 78.2 | 58.4 | 125 | 94.8 | 85.4 | growth at 10 µM (SF-295): 84.4%; growth at 10 µM (EKVX): 88.6%; growth at 10 µM (MOLT-4): 68.5%; growth at 10 µM (ACHN): 79.4%; growth at 10 µM (LOX IMVI): 52.3%; growth at 10 µM (MDA-MB-231): 74.2%; growth at 10 µM (SR): 97.3%; growth at 10 µM (T47D): 77.7%; growth at 10 µM (BT-549): 84.8%; growth at 10 µM (M14): 22.4%
